High-throughput results deposited in PubChem by NMMLSC.
A selection: hits, their analogues and other compounds. The true share with any hit is near 2.5%.
ABCB1 inh = blocks JC-1 efflux by human ABCB1 transporter; CCRF-Adr cells, flow cytometry; 190,000 tested, 0.067% active; inhibition, % at 6.6 µM; in the data active = inhibition above about 40%;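 also: 0% = vehicle and 100% = reference inhibitor; higher value means more JC-1 retained so stronger ABCB1 efflux block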
MEKK3 PB1 HTS = modulators (inhibitors or enhancers) of MEK5 binding to human MEKK3 PB1 domain. binding response (% of control), % at 10 µM. Q99759. AID 1529. 290,000 tested, 1.4% active. bead-based flow cytometry, Alexa488-MEK5 binding to MEKK3; actives lie on both sides; 0 = blocked by unlabeled MEK5, 100 = vehicle;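 active = binding response more than 3 SD above or below the average of its plate-row segment, actives on both sides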;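 also: Alexa488 bead fluorescence after subtracting the streptavidin-only scavenger bead signal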
MEKK2 WT-MEK5 = raises or lowers MEK5 binding to wildtype human MEKK2 PB1 domain; Q9Y2U5; bead flow cytometry, Alexa488-MEK5 binding to MEKK2 WT; actives lie on both sides; binding response (% of control), % at 10 µM; 290,000 tested, 1.1% active; AID 1531; in the data active = binding response below about 67% or above about 130%
ABCG2 block = blocks JC-1 efflux by human ABCG2 transporter; 190,000 tested, 0.1% active; inhibition, % at 6.6 µM; AID 1325; IgMXP3 cells, flow cytometry; Q9UNQ0;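 active = inhibition above 80%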;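 also: 0% = DMSO and 100% = nicardipine control wells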
Target sequence (Q9UNQ0 whole entry, looked up): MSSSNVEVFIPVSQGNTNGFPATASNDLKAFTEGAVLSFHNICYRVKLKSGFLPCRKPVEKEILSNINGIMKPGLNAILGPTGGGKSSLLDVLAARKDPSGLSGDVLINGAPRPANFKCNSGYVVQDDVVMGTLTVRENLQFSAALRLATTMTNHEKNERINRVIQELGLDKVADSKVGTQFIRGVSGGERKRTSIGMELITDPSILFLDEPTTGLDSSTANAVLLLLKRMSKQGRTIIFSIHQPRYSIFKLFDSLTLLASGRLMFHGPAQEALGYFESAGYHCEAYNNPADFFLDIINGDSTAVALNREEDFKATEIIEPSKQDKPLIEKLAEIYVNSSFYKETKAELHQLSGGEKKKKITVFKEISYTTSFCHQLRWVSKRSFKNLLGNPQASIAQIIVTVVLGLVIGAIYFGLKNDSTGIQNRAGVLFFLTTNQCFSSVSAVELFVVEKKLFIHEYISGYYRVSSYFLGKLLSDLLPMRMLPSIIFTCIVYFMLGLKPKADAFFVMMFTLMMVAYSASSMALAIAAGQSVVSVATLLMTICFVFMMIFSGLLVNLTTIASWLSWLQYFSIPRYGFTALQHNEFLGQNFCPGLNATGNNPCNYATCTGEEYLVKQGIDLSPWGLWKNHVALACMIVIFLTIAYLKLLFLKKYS
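Times: 10 min at 25 °C | Test system: Two drug-resistant human cell lines, ABCG2 and ABCB1 | Quantity: 3 million cells/mL final, two lines in 1:1 ratio | Signal: Flow cytometry, 530 nm JC-1 signal | Dosing: Compound at 6.6 µM | Controls: Nicardipine and DMSO wells | Reagent: JC-1 as fluorescent efflux pump substrate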
Efflux pump mplx = antifungal efflux pump inhibition, Nile Red retention | S. cerevisiae Candida pump triplex | inhibition, % at 10 µM | 330,000 tested, 0.44% active | AID 485275;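 active = plate passing quality check with inhibition over a set limit, or well fluorescence over plate mean plus 4 SD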;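 also: Nile Red retained in pooled yeast measured as flow cytometry median fluorescence; 0% = buffer negative control and 100% = Enniatin B positive control; higher means more Nile Red kept so more efflux inhibition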
MEKK2mut PB1 HTS = signal of MEK5 binding to mutant human MEKK2 PB1 domain | bead flow cytometry, Alexa488-MEK5 binding to MEKK2 mutant | percent response, % at 10 µM | 290,000 tested, 0.35% active | AID 1530; in the data active = percent response above about 24%, passing the limit was not always enough
An asterisk follows results filed as active; . = not tested or not shown; + = active, no number; [ ] = dose if it differs, or a comment.

SMILES | ABCB1 inh | MEKK3 PB1 HTS | MEKK2 WT-MEK5 | ABCG2 block | Efflux pump mplx | MEKK2mut PB1 HTS
Cc1ccc(OCC(O)CN2C(=O)NC(C)(C)C2=O)cc1C (stereo not drawn) | 0.3 | 99.0 | 103.0 | 0.9 | 0.3 | 3.0
OCCCNCc1ccc(N(c2ccccc2)c2ccccc2)cc1 | . | 105.0 | 141.0* | . | -0.1 | 33.0*
CC(C)NC(=O)c1cc2cc([N+](=O)[O-])ccc2s1 | 1.0 | 91.0 | 96.0 | 24.3 | 0.2 | -7.0
COc1ccc(C(=O)N2CCC(n3nccc3NC(=O)C3CC3)CC2)cc1F | . | 97.0 | 100.0 | . | 0.0 | -7.0
COc1ccc(/C=C/C(=O)c2cc(F)ccc2OC(=O)c2ccccc2C)cc1OC | 0.3 | 150.0* | 108.0 | 1.5 | 0.8 | 0.0
Cc1c(C)n(C)c2ccc(C(=O)NCCCN3CCN(c4ccc(F)cc4)CC3)cc12 | . | 98.0 | 134.0* | . | -0.1 | 7.0
CC(C)(C)c1ccc(OCCNC(=O)c2ncn[nH]2)cc1 | 1.2 | 101.0 | 103.0 | 10.1 | -0.1 | 1.0
CCn1nc(C)c(CN2CCC(C(=O)Nc3cccc(-c4cccc(Cl)c4)c3)CC2)c1C | . | 100.0 | 146.0* | . | 0.2 | 12.0
CCC(=O)Nc1ccc(C(=O)N/N=C/c2c(C)[nH]c3ccccc23)cc1 | -0.9 | 92.0 | 35.0* | -5.9 | 0.1 | 45.0
Cc1c(/C=N/Nc2nc3ccccc3[nH]2)c2ccccc2n1C | . | 98.0 | 168.0* | . | -0.1 | 30.0
COc1cccc2cc(C(=O)C3=C(O)C(=O)N(c4cc(C)on4)C3c3cccs3)oc12 (stereo not drawn) | . | 100.0 | -11.0* | . | -0.3 | 2.0
CN1CCN(c2ccc(NC(=O)c3ccc(Oc4ccccc4)cc3)cc2)CC1 | . | 100.0 | 124.0 | . | 0.1 | 27.0*
COc1cc(/C=C2\SC(=Nc3ccccc3)N(CCc3c[nH]c4ccccc34)C2=O)ccc1OC(C)C(=O)O (stereo not drawn) | -0.4 | 125.0 | 101.0 | -2.3 | -0.1 | 0.0
COc1ccc(S(=O)(=O)NCCN2CCOCC2)cc1[N+](=O)[O-] | . | 0.0*[inhibitor] | -11.0*[inhibitor] | . | -0.1 | -32.0
Cc1c(C)n(Cc2ccc(F)cc2)c2ccc(C(=O)NCCCN3CCOCC3)cc12 | . | 103.0 | 117.0 | . | -0.3 | 7.0
c1cc(N2CCCC2)ccc1C(c1nnnn1C1CCCCC1)N1CCOCC1 (stereo not drawn) | 0.1 | 96.0 | -5.0* | 0.3 | 0.1 | 2.0
Cc1cccc2sc(N(CCCN(C)C)C(=O)c3ccc(S(=O)(=O)N4CCc5ccccc5C4)cc3)nc12 | . | 108.0 | 216.0* | . | 0.0 | 51.0*
O=[N+]([O-])/C=C/c1cn(Cc2ccc(Cl)cc2)c2ccccc12 | -0.7 | 99.0 | 2.0* | -5.6 | 0.2 | 1.0
COc1ccc(C(=O)C[n+]2ccc3c(c2)nnn3-c2ccccc2)cc1 | 1.2 | 100.0 | 113.0 | 8.8 | -0.1 | 7.0
O=C1C(Cc2ccccc2)Nc2ncnc(N3CCCCC3)c2N1Cc1ccc(Cl)cc1 (stereo not drawn) | . | . | . | . | 0.2 | .
O=C(/C=C/c1cccc(O)c1)c1ccc(N2CCOCC2)cc1 | . | 85.0 | -4.0* | . | -0.2 | -15.0
Cc1ccccc1NC(=O)NC(N)=O | 0.5 | 99.0 | -4.0* | 4.0 | -0.1 | 2.0
CC1=[N+](C)c2c(ccc3cccnc23)C1(C)C | 0.4 | 91.0 | -9.0* | 0.0 | . | -15.0
O=C(Cc1ccccc1)NN1C(=O)C2C3C=CC(C4CC34)C2C1=O (stereo not drawn) | -0.1 | 100.0 | 105.0 | -1.3 | 0.2 | -2.0
O=C(O)CCC(=O)NCCc1cccc(Cl)c1 | 0.5 | 116.0 | 109.0 | 1.2 | -0.2 | 0.0
SMILES | ABCB1 inh | MEKK3 PB1 HTS | MEKK2 WT-MEK5 | ABCG2 block | Efflux pump mplx | MEKK2mut PB1 HTS
Cc1c(NC(=O)c2cnc(Cl)c(Cl)c2)c(=O)n(-c2ccccc2)n1C | . | 50.0*[inhibitor] | 46.0*[inhibitor] | . | 0.0 | -19.0
Cc1cc2c(C)c(C)c(=O)[nH]c2cc1N | -0.4 | 97.0 | 98.0 | -1.5 | -0.2 | 0.0
COc1cc(/C=C/C(=O)N2CC(C)OC(C)C2)cc(OC)c1OC (stereo not drawn) | . | 100.0 | 101.0 | . | 0.3 | -1.0
FC(F)(F)c1ccc(Cl)c(-n2c(-c3cc(C4CC4)[nH]n3)n[nH]c2=S)c1 | . | 95.0 | 96.0 | . | 0.1 | -5.0
CCN(CC)S(=O)(=O)c1cc(NC(=O)c2n[nH]c(=O)c3ccccc23)ccc1C | 0.8 | 99.0 | -3.0* | 6.6 | 0.1 | 4.0
Cc1cc(C)n(CCCN2CCC(C(=O)Nc3cccc(-c4cccc(F)c4)c3)CC2)n1 | . | 109.0 | 158.0* | . | 0.1 | 25.0*
COc1ccccc1OCc1nc(C#N)c(NCCCn2ccnc2)o1 | 0.3 | 97.0 | 99.0 | 4.1 | 0.0 | -6.0
CCCCC1=CC2=C(c3ccco3)C(=O)C(C)(OC(=O)c3ccc(OC)cc3)C(=O)C2=CN1c1ccc(OC)cc1 (stereo not drawn) | . | 111.0 | 127.0 | . | -0.1 | 2.0
Cc1ccc(Sc2cc(Cl)nc(N)n2)cc1 | 1.0 | 106.0 | 102.0 | 3.1 | -0.1 | 8.0
COc1ccc2[nH]c(=O)c(CN(C(=O)c3cccnc3)c3ccc(C)cc3C)cc2c1 | . | 102.0 | -3.0* | . | -0.2 | 4.0
COc1ccc(Cc2[nH]n3c(=O)cc(C(C)C)nc3c2-c2ccccc2)cc1 | -0.1 | 102.0 | 99.0 | 9.6 | 0.5 | 1.0
CCN(CC)CCN(C(=O)/C=C/c1cccs1)c1nc2ccc(Cl)cc2s1 | . | 103.0 | 156.0* | . | 0.0 | 13.0
COc1cc(/C=C2\SC(=S)N(N3CCOCC3)C2=O)ccc1O | . | 76.0 | 78.0 | . | 0.0 | -3.0
CSc1c(CC(=O)Nc2ccccc2)n(C)c2ccccc12 | . | 104.0 | 110.0 | . | 0.0 | 7.0
COCCn1nnnc1CN(Cc1cccnc1)Cc1cc2cc(OC)ccc2[nH]c1=O | -0.3 | 102.0 | 103.0 | 6.7 | . | 2.0
C#CCOCCOCCOCCNc1nc(N2CCOCC2)nc(N2CCN(C(=O)[C@H]([C@@H](C)CC)n3cc([C@@H](N)CO)nn3)CC2)n1 | 1.0 | 107.0 | 106.0 | 1.3 | 0.0 | 8.0
C=CCn1cc(/C=N/Nc2nc3ccccc3[nH]2)c2ccccc21 | 0.4 | 114.0 | 232.0* | 3.8 | -0.2 | 43.0
O=C(COC(=O)CNS(=O)(=O)c1ccc2ccccc2c1)Nc1ccccc1Sc1ccccc1 | 0.5 | 105.0 | 88.0 | 4.3 | 0.1 | -1.0
C/C(=N/NC(=O)c1cccc(N2CCCC2=O)c1)c1ccncc1 | 0.2 | 102.0 | -5.0* | 0.8 | -0.1 | 3.0
Cc1c(C)n(Cc2ccccc2)c2ccc(C(=O)NCCCN3CCOCC3)cc12 | . | 99.0 | 112.0 | . | 0.0 | 6.0
COCC(C)n1c(SCC(=O)N2CCc3ccccc3C2)nc2ccccc2c1=O (stereo not drawn) | 7.3 | 108.0 | 103.0 | 9.9 | -1.1 | -1.0
COc1ccc(CCN(C)CC(O)COC(c2ccc(F)cc2)c2ccc(F)cc2)cc1OC (stereo not drawn) | . | 101.0 | 145.0* | . | 0.2 | 13.0
COc1ccc(/C=N/NC(=O)c2cc(=O)[nH]c3ccccc23)cc1OC | -0.3 | 104.0 | 103.0 | -0.8 | -0.1 | 3.0
CCC1=C(OC(=O)N(CC)CC)N2C(=O)OC(=NCC3CC3)[C@]2(Cc2ccccc2)[C@H]2C1=CC[C@H]1C(=O)N(c3ccccc3)C(=O)[C@H]12 | . | 94.0 | 90.0 | . | 3.8* | 5.0
O=[N+]([O-])c1ccc(/C=C/C2=NN(c3ccccc3)C(c3ccco3)C2)cc1 (stereo not drawn) | + | . | . | + | 3.2 | .
